Assay results published in the M2OR odorant receptor database.

biological target: T1, UniProt E1BM68; conditions: stereoisomer not certain
T1 sequence (whole entry): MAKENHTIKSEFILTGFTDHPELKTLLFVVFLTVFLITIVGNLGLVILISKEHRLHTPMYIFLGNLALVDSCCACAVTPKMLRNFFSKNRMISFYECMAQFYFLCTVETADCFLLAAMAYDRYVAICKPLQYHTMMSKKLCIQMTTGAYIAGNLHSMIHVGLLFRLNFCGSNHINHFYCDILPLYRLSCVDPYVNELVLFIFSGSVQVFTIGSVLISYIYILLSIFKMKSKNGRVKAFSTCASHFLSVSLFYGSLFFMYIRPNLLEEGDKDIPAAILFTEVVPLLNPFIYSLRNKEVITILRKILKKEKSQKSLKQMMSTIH
Summary of the method: (§1)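 Each receptor–molecule pair is labelled responsive or non-responsive (inactive) according to whether the original authors judged the measured signal statistically different from baseline. The data were taken from the main text and supplementary material of published papers and checked for typos and inconsistencies. Assay methods differed by source, with transient luciferase assays in mammalian cell lines being common.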
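Note: active if original authors judged signal statistically different from baseline.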

Compound | odorant receptor agonist call
COc1cnccn1 | active
CCc1nccnc1CC | active
CCC(C)c1nccnc1OC (configuration not stated) | active
CCc1ncc(C)nc1CC | active
COc1nccnc1C(C)C | active

biological target: T2, UniProt E9PVX1; conditions: stereoisomer not certain
T2 sequence (whole entry): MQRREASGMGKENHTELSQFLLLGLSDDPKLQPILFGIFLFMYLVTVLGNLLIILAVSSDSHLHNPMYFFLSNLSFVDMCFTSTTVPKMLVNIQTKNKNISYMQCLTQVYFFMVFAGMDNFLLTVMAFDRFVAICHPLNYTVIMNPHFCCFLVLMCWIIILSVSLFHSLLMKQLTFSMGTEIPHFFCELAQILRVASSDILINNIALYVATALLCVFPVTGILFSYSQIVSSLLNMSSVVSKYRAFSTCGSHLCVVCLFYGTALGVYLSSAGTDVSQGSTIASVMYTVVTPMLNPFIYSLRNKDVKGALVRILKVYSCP
Summary of the method: as §1

Compound | odorant receptor agonist call
COC(OC)c1ccccc1 | inactive
COc1cnccn1 | inactive
CCCCCC=CCCC=O | inactive
CCCCCCCCCC(=O)[O-].[H+] | inactive
CCc1nccnc1CC | inactive
CCc1occc(=O)c1O | inactive
C=CC(=C)CCC=C(C)C | inactive
CCCCCOC(=O)CC | inactive
CCCCCCCCCCCO | inactive
CCCCCCC(C=O)=Cc1ccccc1 | inactive
CCOC(=O)C(C)CC (configuration not stated) | inactive
COc1nccnc1C | inactive
CNc1ccccc1C(=O)OC | inactive
CCC(C)c1nccnc1OC (configuration not stated) | inactive
c1ccc2ncccc2c1 | inactive
CC(=O)C1(C)CC2=C(CCCC2(C)C)CC1C (configuration not stated) | inactive
O=C([O-])CCCCCCC(=O)[O-].[H+].[H+] | inactive
CCCCCCCCCC=CC=O | inactive
CC=C(C)C=O | inactive

Compound | odorant receptor agonist call
CCCCCCCOC(=O)C(C)C | inactive
CC(=O)OC1(C)CCC23CC1C(C)(C)C2CCC3C (configuration not stated) | inactive
C=C(C)C1CC=C(C)CC1 (configuration not stated) | inactive
CCc1ncc(C)nc1CC | inactive
Cc1ccc(C(C)C)c(O)c1 | inactive
C1CCOC1 | inactive
COc1nccnc1C(C)C | inactive
CC1(C)CC(=O)CC(=O)C1 | inactive
O=C(OCc1ccccc1)c1ccccc1O | inactive
CCCCCC(=Cc1ccccc1)C(OC)OC | inactive
CCSCC | inactive
CC=CC(=O)C1=C(C)CCCC1(C)C | inactive
CCSSCC | inactive
CCN(CC)CC | inactive
CCC(C)O (configuration not stated) | inactive
CCc1ccccc1O | inactive
C=CC(=O)CCCCC | inactive
C=C(C)C1CCC(C)C(O)C1 (configuration not stated) | inactive
